Experimental data taken from ChEMBL document CHEMBL1135992, “Quantitative structure-activity relationship analysis of functionalized amino acid anticonvulsant agents using k nearest neighbor and simulated annealing PLS methods” (2002).

Tests used:
Format in all cases: functional
[1] = system: Mus musculus; test: Anticonvulsant activity in mice following i.p. treatment and Maximal Electroshock Seizure (MES) test.
Procedure, shortened: (§1)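 Mice (18–25 g) received the compound ip as a suspension in 0.5% (w/v) methylcellulose in water. A 60-cycle alternating current of 50 mA was applied for 0.2 s. Protection was defined as abolition of the hindlimb tonic extensor component. […] ED50 and 95% confidence interval were calculated by Finney's methods.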

[2] = system: Mus musculus; test: In vivo anticonvulsant activity in male albino mice using the maximal electroshock seizure(MES) test upon intraperitoneal administration, expressed as logarithm of effective dose
Procedure, shortened: (§2)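 Mice (18–25 g) received the test agent intraperitoneally as a suspension in 0.5% (w/v) methylcellulose in water. A 60-cycle alternating current at 50 mA was applied for 0.2 s, and protection meant abolition of the hindlimb tonic extensor component. The ED50 was determined at the time of peak effect in groups of at least eight mice. At least two doses fell between 100% and 0% protection, and the 95% confidence interval was calculated by Finney's method.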

[3] = system: Mus musculus; test: In vivo anticonvulsant activity in male albino mice using the maximal electroshock (MES) test after intraperitoneal administration (exp 2); settings: ip; procedure, shortened: as §1
[4] = system: Mus musculus; test: In vivo anticonvulsant activity in male albino mice using the maximal electroshock (MES) test after intraperitoneal administration (exp 1); settings: ip; procedure, shortened: as §1
[5] = system: Mus musculus; test: In vivo anticonvulsant activity in male albino mice using the maximal electroshock (MES) test after intraperitoneal administration; value ranges from 85.7-151; settings: ip
[6] = system: Mus musculus; test: In vivo anticonvulsant activity in male albino mice using the maximal electroshock seizure(MES) test upon intraperitoneal administration; value ranges from 62.5 to 91; settings: ip
[7] = system: Mus musculus; test: In vivo anticonvulsant activity in male albino mice using the maximal electroshock seizure(MES) test upon intraperitoneal administration; value ranges from 51.9 to 68; settings: ip
[8] = system: Mus musculus; test: In vivo anticonvulsant activity in male albino mice using the maximal electroshock seizure(MES) test upon intraperitoneal administration; value ranges from 34.9 to 45; settings: ip; procedure, shortened: as §2
[9] = system: Mus musculus; test: In vivo anticonvulsant activity in male albino mice using the maximal electroshock seizure(MES) test upon intraperitoneal administration (exp 2); settings: ip; procedure, shortened: as §1
[10] = system: Mus musculus; test: In vivo anticonvulsant activity in male albino mice using the maximal electroshock seizure(MES) test upon intraperitoneal administration (exp 1); settings: ip; procedure, shortened: as §1
[11] = system: Mus musculus; test: In vivo anticonvulsant activity in male albino mice using the maximal electroshock seizure(MES) test upon intraperitoneal administration, expressed as logarithm of effective dose; value ranges from 2.63 to 3.11
[12] = system: Mus musculus; test: In vivo anticonvulsant activity in male albino mice using the maximal electroshock seizure(MES) test upon intraperitoneal administration, expressed as logarithm of effective dose; value ranges from 2.58 to 3.06; procedure, shortened: as §2
[13] = system: Mus musculus; test: In vivo anticonvulsant activity in male albino mice using the maximal electroshock seizure(MES) test upon intraperitoneal administration; value ranges from 46 to 61; settings: ip
[14] = system: Mus musculus; test: In vivo anticonvulsant activity in male albino mice using the maximal electroshock seizure(MES) test upon intraperitoneal administration; value ranges from 75.4 to 101; settings: ip
[15] = system: Mus musculus; test: In vivo anticonvulsant activity in male albino mice using the maximal electroshock seizure(MES) test upon intraperitoneal administration (exp-2); settings: ip; procedure, shortened: as §2
[16] = system: Mus musculus; test: In vivo anticonvulsant activity in male albino mice using the maximal electroshock seizure(MES) test upon intraperitoneal administration, expressed as logarithm of effective dose; value ranges from 2.63 to 3.12; procedure, shortened: as §2
[17] = system: Mus musculus; test: In vivo anticonvulsant activity in male albino mice using the maximal electroshock seizure(MES) test upon intraperitoneal administration (exp-1); settings: ip; procedure, shortened: as §2
[18] = system: Mus musculus; test: In vivo anticonvulsant activity in male albino mice using the maximal electroshock seizure(MES) test upon intraperitoneal administration; value ranges from 15 to 19; settings: ip
[19] = system: Mus musculus; test: In vivo anticonvulsant activity in male albino mice using the maximal electroshock seizure(MES) test upon intraperitoneal administration; value ranges from 44.4 to 59.9; settings: ip
[20] = system: Mus musculus; test: In vivo anticonvulsant activity in male albino mice using the maximal electroshock seizure(MES) test upon intraperitoneal administration, expressed as logarithm of effective dose; value ranges from 2.08 to 2.60

| Compound | Log ED50 [1] [uM kg-1] | Log ED50 [2] [uM kg-1] | other results |
| --- | --- | --- | --- |
| CC(=O)NC(N)C(=O)NCc1ccccc1 (stereo not drawn) | 2.47 |  |  |
| COC(NC(C)=O)C(=O)NCc1ccccc1 (stereo not drawn) | 2.62 |  |  |
| CC(=O)NC(C(=O)NCc1cc(F)ccc1F)c1ccco1 (stereo not drawn) |  | 1.89 |  |
| CC(=O)NC(C(=O)NCc1ccccc1)c1ccccc1 (stereo not drawn) |  | 2.06 |  |
| CON(C)C(NC(C)=O)C(=O)NCc1ccccc1 (stereo not drawn) | 1.4 |  |  |
| CC(=O)NC(C(=O)NCc1ccccc1)c1nccs1 (stereo not drawn) |  | 1.62 |  |
| CCCC(N)C(=O)NCc1ccccc1 (stereo not drawn) | 2.69 |  | ED50 [3]: < 100 mg/kg; ED50 [4]: > 30 mg/kg |
| CC(=O)NC(C(=N)NO)C(=O)NCc1ccccc1 (stereo not drawn) | 2.63 |  | ED50 [5]: 112 mg/kg |
| CNC(NC(C)=O)C(=O)NCc1ccccc1 (stereo not drawn) | 2.28 |  |  |
| CC(=O)NC(C(=O)NCc1ccc(F)cc1)c1ccco1 (stereo not drawn) |  | 1.64 |  |
| CC(=O)NC(C)C(=O)NCc1cccc(F)c1 (stereo not drawn) |  | 2.51 | ED50 [6]: 77.3 mg/kg |
| CC(=O)NC(=O)NCc1ccccc1 |  | 2.5 | ED50 [7]: 60.1 mg/kg |
| CCCC(NC(C)=O)C(=O)NCc1ccccc1 (stereo not drawn) |  | 2.19 | ED50 [8]: 38.4 mg/kg |
| CC(=O)NC(C)C(=O)N(C)Cc1ccccc1 (stereo not drawn) |  |  | ED50 [9]: < 300 mg/kg; ED50 [10]: > 100 mg/kg; Log ED50 [11]: 3.11 uM kg-1 |
| CC(=O)NC(C(=O)NCc1ccccc1F)c1ccco1 (stereo not drawn) |  | 2.14 |  |
| CC(=O)NC(C(=O)NCc1ccccc1)c1cnccn1 (stereo not drawn) |  | 1.72 |  |
| CCC(=O)NC(COC)C(=O)NCc1ccccc1 (stereo not drawn) |  |  | ED50 [9]: < 300 mg/kg; Log ED50 [12]: 3.06 uM kg-1; ED50 [10]: > 100 mg/kg |
| CC(=O)NC(C(=O)NCc1ccccc1)N(C)C (stereo not drawn) | 2.26 |  |  |
| O=C(NCc1ccccc1)C1CCCCN1 (stereo not drawn) |  | 2.38 | ED50 [13]: 53 mg/kg |
| CC(=O)NC(C(=O)NCc1ccccc1)c1ccc(C)o1 (stereo not drawn) |  | 1.83 |  |
| CC(=O)NC(O)C(=O)NCc1ccccc1 (stereo not drawn) | 2.56 |  |  |
| CC(=O)NC(C(=O)NCc1ccccc1)c1ncccn1 (stereo not drawn) |  | 1.46 |  |
| CCOC(NC(C)=O)C(=O)NCc1ccccc1 (stereo not drawn) | 2.39 |  |  |
| CC(=O)NC(C(=N)S)C(=O)NCc1ccccc1 (stereo not drawn) |  | 2.51 | ED50 [14]: 86.2 mg/kg |
| CC(=O)NC(C(=O)NCc1ccccc1)c1cccs1 (stereo not drawn) |  | 2.19 |  |
| C=CCC(NC(C)=O)C(=O)NCc1ccccc1 (stereo not drawn) |  | 2.16 |  |
| CCC(NC(C)=O)C(=O)NCc1ccccc1 (stereo not drawn) |  |  | ED50 [15]: < 300 mg/kg; Log ED50 [16]: 3.12 uM kg-1; ED50 [17]: > 100 mg/kg |
| CCOCC(NC(C)=O)C(=O)NCc1ccccc1 (stereo not drawn) |  | 1.81 | ED50 [18]: 17 mg/kg |
| CC(=O)NC(C(=O)NCc1ccccc1)C1CCCO1 (stereo not drawn) |  | 2.27 | ED50 [19]: 51.7 mg/kg |
| CCC(C(=O)NCc1ccccc1)N(C)C(C)=O (stereo not drawn) |  |  | ED50 [9]: < 100 mg/kg; Log ED50 [20]: 2.6 uM kg-1; ED50 [10]: > 30 mg/kg |
